41 compounds from ChEMBL document CHEMBL1142893, “Synthesis and biological evaluation of novel 5(H)-phenanthridin-6-ones, 5(H)-phenanthridin-6-one diketo acid, and polycyclic aromatic diketo acid analogs as new HIV-1 integrase inhibitors” (Bioorg Med Chem, 2007) can be followed below.

Data set [1] has as its target T1, Human immunodeficiency virus type 1 integrase (Human immunodeficiency virus 1, UniProt Q7ZJM1). Description: Inhibition of HIV1 integrase strand transfer activity. Put shortly:
(§1)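 Wild-type integrase at 200 nM final was preincubated with inhibitor for 30 min at 30 °C. Reaction buffer: 50 mM NaCl, 1 mM HEPES pH 7.5, EDTA, dithiothreitol, 10% glycerol, 7.5 mM MnCl₂, 0.1 mg/mL BSA, 10 mM 2-mercaptoethanol, 10% DMSO, 25 mM MOPS pH 7.2.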

For data set [2], the target named is T1, Human immunodeficiency virus type 1 integrase. Briefly: Inhibition of HIV1 integrase 3'-end processing activity. An outline of the steps:
as §1

Data set [3] deals with CCRF-CEM. Description: Cytotoxicity against human CEM cells after 6 days. As to conditions: 144 h; for IC50: Homo sapiens, CCRF-CEM. Type of data set: cell-based. Put shortly:
(§2)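 Uninfected cells (CEM leukemia cells; PBMC from whole blood of healthy donors) cultured with or without compound for 6 days. Afterwards cells were stained with Trypan blue and counted for proliferation and viability. Values reflect effects on cell growth.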

In data set [4] the test system is Vero. Briefly: Cytotoxicity against Vero cells after 3 days. Type of data set: cell-based. Conditions: Chlorocebus sabaeus, 72 h.
Data set [5] relates to PBMC. Briefly: Cytotoxicity against human PBMC after 6 days. The format is cell-based. Conditions: 144 h; for IC50: Homo sapiens, PBMC. An outline of the steps:
as §2

Data set [6] in a line: Selectivity index, ratio of EC50 for HIV1 LAI to IC50 for human PBMC. The format is functional.
Data set [7] relates to Human immunodeficiency virus 1. Briefly: Antiviral activity against HIV1 LAI replication in human PBMC after 5 days. As to conditions: for EC50 / EC90: Human immunodeficiency virus 1, LAI, 120 h. The format is functional, organism-based. An outline of the steps:
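PBMC (10⁷ cells/flask) stimulated 3 days with phytohemagglutinin, then infected with HIV-1 LAI at 100 50% tissue culture infective doses. Cultures were kept 5 days with compound at serial 1-log dilutions. Cells were removed by centrifugation (400g, 10 min, 4 °C), and the clarified supernatant was assayed for reverse transcriptase activity.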

Data set [8] concerns Human immunodeficiency virus 1. Briefly: Antiviral activity against HIV1 LAI replication in MOLT4 cells. Type of data set: functional, organism-based. Conditions: Human immunodeficiency virus 1, LAI, MOLT-4.

Calls of active or inactive are those of the source. The calls are words filed in the database; no cut-off is given here.

T1 sequence (Q7ZJM1 whole entry): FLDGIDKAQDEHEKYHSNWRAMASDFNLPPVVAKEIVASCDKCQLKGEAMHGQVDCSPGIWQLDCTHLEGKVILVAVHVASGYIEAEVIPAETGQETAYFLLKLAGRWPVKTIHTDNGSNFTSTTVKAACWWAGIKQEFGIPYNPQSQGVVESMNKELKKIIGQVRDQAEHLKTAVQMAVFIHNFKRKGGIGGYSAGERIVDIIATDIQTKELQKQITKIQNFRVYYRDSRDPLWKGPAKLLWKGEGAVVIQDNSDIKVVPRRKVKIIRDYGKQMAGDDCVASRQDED

Regarding `Cc1cccc2c1[nH]c(=O)c1ccccc12`, the concentration for half-maximal inhibition (IC50) in data set [1] and in data set [2] was > 1000 µM in each case.
Consider `N#Cc1cccc(CN(Cc2cccc(C#N)c2)c2ccc3[nH]c(=O)c4ccccc4c3c2)c1`, for which the IC50 in data set [1] and in data set [2] was > 500 µM throughout.
For `O=C(O)C(=O)CC(=O)c1ccc2ccc3ccccc3c2c1`, the IC50 in data set [3] was 56.4 µM; in data set [1], 2.7 µM; in data set [2], 25 µM; in data set [4], > 100 µM; in data set [5] it was 81 µM. For the same compound, in data set [6], the Selectivity index was 10. Further, it took 8 µM to reach a half-maximal effect in data set [7] (EC50). In addition, the EC90 in data set [7] was 72.8 µM.
As to `Cc1cc(C)c2[nH]c(=O)c3ccccc3c2c1`, the values for the IC50 in data set [1] and in data set [2] were > 1000 µM and 1000 µM, respectively.
With `O=C(O)C(=O)CC(=O)c1ccc2c(c1)[nH]c(=O)c1ccccc12`, the IC50 in data set [1] came to 65 µM; in data set [2] it was 400 µM.
As for `O=C(O)C(=O)CC(=O)c1ccc2ccc3cccc4ccc1c2c34`, the IC50 came to 0.53 µM in data set [1] and 7 µM in data set [2].
Consider `O=C(O)C(=O)CC(=O)c1ccc2c(ccc3ccccc32)c1`, for which the IC50 in data set [3] was 16.2 µM; in data set [1], 4.8 µM; in data set [2], 23 µM; in data set [4] it was 10.8 µM; in data set [5] it was > 100 µM. For the same compound, in data set [7], a half-maximal response (EC50) required 26.6 µM. Besides, in data set [7], the EC90 was > 100 µM.
Take `COC(=O)c1ccccc1-c1ccc(C(=O)CC(=O)C(=O)O)cc1[N+](=O)[O-]`: the IC50 in data set [1] came out at 7 µM; in data set [2], 26 µM.
Regarding `O=C(O)C(=O)CC(=O)c1cc(OCc2ccccc2)cc(OCc2ccccc2)c1`, the Activity result is “Not Active” in data set [3] (human, ccrf-cem); “Not Active” in data set [4]; “Not Active” in data set [5] (human, pbmc). In data set [8], this compound returned an EC50 of 5.7 µM. In addition, the outcome in data set [7] was inactive.
For the compound `Cc1ccc2cc(C(=O)CC(=O)C(=O)O)ccc2c1`, the IC50 in data set [1] amounted to 3 µM; in data set [2], 11 µM.
`O=C(O)C(=O)CC(=O)c1ccc(Br)c(CC(=O)c2ccccc2)c1`: the IC50 in data set [1] and in data set [2] was > 500 µM each time.
For the compound `O=c1[nH]c2ccc(Cl)cc2c2ccccc12`, the IC50 in data set [1] came out at 100 µM; in data set [2], 500 µM.
For the compound `O=c1[nH]c2ccc(Br)cc2c2ccccc12`, the IC50 in data set [1] came out at 78 µM; in data set [2], 225 µM.
Consider `Cc1ccc2oc3nc(C)c(C(=O)CC(=O)C(=O)O)cc3c(=O)c2c1`, for which the figures for the IC50 in data set [1] and in data set [2] were 16 µM and 92 µM, respectively.
Take `N#Cc1cccc(CNc2ccc3[nH]c(=O)c4ccccc4c3c2)c1`: the IC50 in data set [1] and in data set [2] was > 500 µM in each case.
As to `CCNc1ccc2[nH]c(=O)c3ccccc3c2c1`, the IC50 in data set [1] and in data set [2] was > 500 µM throughout.
Consider `Cc1cc(C)c2[nH]c(=O)c3ccc(C#N)cc3c2c1`, for which the IC50 in data set [1] and in data set [2] was > 500 µM each time.
On to `Cc1nc2oc3ccccc3c(=O)c2cc1C(=O)CC(=O)C(=O)O`, for which the IC50 was 35 µM in data set [1] and > 100 µM in data set [2].
On to `O=C(O)c1ccc2[nH]c(=O)c3ccccc3c2c1`, for which the IC50 is 203 µM in data set [1] and > 500 µM in data set [2].
Consider `Nc1ccc2[nH]c(=O)c3ccccc3c2c1`, for which the values for the IC50 in data set [1] and in data set [2] were 267 µM and 206 µM, respectively.
The matching figures for `O=c1[nH]c2ccc(S(=O)(=O)c3ccccc3)cc2c2ccccc12`: 415 µM and > 500 µM.
The matching figures for `Cc1cc(C)c2[nH]c(=O)c3ccc(C(F)(F)F)cc3c2c1`: > 500 µM and > 500 µM.
Consider `Cc1cc(C)c2[nH]c(=O)c3cc(C#N)ccc3c2c1`, for which the IC50 in data set [1] is 333 µM; in data set [2] it was 300 µM.
`CC(=O)Nc1ccc2[nH]c(=O)c3ccccc3c2c1`: the IC50 is 500 µM in data set [1] and > 500 µM in data set [2].
The matching figures for `O=C(O)C(=O)CC(=O)c1ccc2ccccc2c1`: 7 µM and 54 µM.
On to `N#Cc1ccc2[nH]c(=O)c3ccccc3c2c1`, for which the values for the IC50 in data set [1] and in data set [2] were 400 µM and > 500 µM, respectively.
`Cc1cccc2c1[nH]c(=O)c1cc(C#N)ccc12`: the IC50 in data set [1] and in data set [2] was > 500 µM each time.
Compound `Cc1cn([C@H]2C[C@H](N=[N+]=[N-])[C@@H](CO)O2)c(=O)[nH]c1=O` [ZIDOVUDINE] returned an IC50 in data set [4] of 50 µM. In addition, in data set [5], the IC50 was > 100 µM. Moreover, in data set [7], the EC50 stood at 0.00073 µM and the 90% effect level (EC90) was put at 0.019 µM.
Regarding `O=C(O)C(=O)CC(=O)c1ccc2cc3ccccc3cc2c1`, the IC50 in data set [1] was 13 µM; in data set [2] it was 32 µM.
As for `Cc1cccc2c1[nH]c(=O)c1ccc(C(F)(F)F)cc12`, the figures for the IC50 in data set [1] and in data set [2] were 109 µM and 449 µM, respectively.
Taken in the same sequence, the figures for `N#Cc1ccc(CN(Cc2ccc(C#N)cc2)c2ccc3[nH]c(=O)c4ccccc4c3c2)cc1` were 62 µM and 500 µM.
Taken in the same sequence, the figures for `O=c1[nH]c2ccc(C(F)(F)F)cc2c2ccccc12` were 900 µM and > 1000 µM.
As for `O=C(O)C(=O)CC(=O)c1c2ccccc2cc2ccccc12`, the IC50 was > 100 µM in data set [3]; 1.7 µM in data set [1]; 54 µM in data set [2]; > 100 µM in data set [4]; > 100 µM in data set [5]. Also, in data set [7], the EC50 is > 100 µM. Further, the EC90 in data set [7] is > 100 µM.
Take `COC(=O)C(=O)CC(=O)c1ccc(-c2ccccc2C(=O)OC)c([N+](=O)[O-])c1`: the IC50 in data set [1] was found to be 27 µM; in data set [2] it was 102 µM.
For the compound `O=C(O)C(=O)CC(=O)c1cc2ccccc2c2ccccc12`, the IC50 in data set [3] is 73.1 µM; in data set [1], 0.38 µM; in data set [2] it was 9 µM; in data set [4] it was > 100 µM; in data set [5] it was 83.5 µM. The EC50 in data set [7] was 83.7 µM. The EC90 in data set [7] was > 100 µM.
`Cc1cccc2c1[nH]c(=O)c1ccc(C#N)cc12`: the values for the IC50 in data set [1] and in data set [2] were 500 µM and > 500 µM, respectively.
Turning to `COC(=O)C(=O)CC(=O)c1ccc(Br)c(CC(=O)c2ccccc2)c1`, the IC50 in data set [1] and in data set [2] was > 500 µM each time.
For `COc1ccc2[nH]c(=O)c3ccccc3c2c1`, the IC50 in data set [1] was 500 µM; in data set [2] it was > 500 µM.
As for `O=C(O)C(=O)CC(=O)c1ccc(N2CCOCC2)cc1`, the IC50 in data set [1] is 23 µM; in data set [2] it was > 100 µM.
Consider `N#Cc1ccc(CNc2ccc3[nH]c(=O)c4ccccc4c3c2)cc1`, for which the IC50 in data set [1] and in data set [2] was > 500 µM each time.
With `O=C(Nc1ccc2[nH]c(=O)c3ccccc3c2c1)c1ccccc1`, the IC50 in data set [1] and in data set [2] was > 500 µM in each case.

By IC50 is commonly meant the concentration that gives 50% inhibition. The low end stands for higher potency, the high end for lower potency. One may read the EC50 as the concentration at which the effect is half-maximal. A high value points to a need for much substance. By EC90 is commonly meant the concentration needed for an effect of 90%. High values mean weaker potency, low ones greater potency.
